The text below walks through data of ChEMBL document CHEMBL1629705, “PSI-7851, a pronucleotide of beta-D-2'-deoxy-2'-fluoro-2'-C-methyluridine monophosphate, is a potent and pan-genotype inhibitor of hepatitis C virus replication” (Antimicrob Agents Chemother, 2010).

The source made the active and inactive calls. No cut-off for these calls is given here.

For data set [1], the system named is Hepatitis C virus. Kind of data set: Antiviral activity against Hepatitis C virus assessed as clearance of HCV from replicon cells at 2 uM. The format is functional, organism-based. To be noted: Hepacivirus hominis. An outline of the steps: (§1)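 ET-lunet replicon cells, 1 × 10^5/well, no G418, with compound at 0.1, 1 or 2 μM (final DMSO 0.5%). Passaged 1:3 or 1:4 every 3–4 days for 3 weeks with fresh compound, then 3 more weeks with 0.25 mg/ml G418 and no inhibitor. HCV RNA by RT-PCR normalized to rRNA (ΔΔCt vs DMSO) at each passage. Crystal violet colony staining at 6 weeks.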
In general terms: In antiviral work, replicon cells carry a viral genome segment that copies itself.

Data set [2] relates to Hepatitis C virus. In words: Antiviral activity against Hepatitis C virus harboring wild-type NS5B infected in human lunet cells by luciferase-based replicon assay. The format is functional, Hepacivirus hominis. An outline of the steps:
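ET-lunet cells with the ET genotype 1b replicon, wild-type or S96T/N142T (ET replicon with these mutations electroporated into Lunet cells, selected in 0.2 mg/ml G418). 3,000 cells/well, 4 days with serially diluted compound. Firefly luciferase luminescence read-out; EC90 from dose–response.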

For data set [3], the target named is T1, DNA-directed RNA polymerase II subunit RPB1 (Homo sapiens, UniProt P24928). In words: Inhibition of human RNA polymerase at 2 uM.
For data set [4], the system named is Hepatitis C virus. Kind of data set: Selectivity ratio of EC90 for Hepatitis C virus harboring NS5B polymerase S96T mutant gene to EC90 for HCV harboring wild type NS5B polymerase. In kind it is functional, Hepacivirus hominis.
Data set [5] has as its system Hepatitis C virus. In words: Antiviral activity against Hepatitis C virus assessed as log reduction in viral RNA at 0.1 uM after 3 weeks. The format is functional, Hepacivirus hominis. An outline of the steps: (§2)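 ET-lunet replicon cells seeded at 1 × 10^5/well without G418, treated at 0.1, 1 or 2 μM (final DMSO 0.5%). Passaged 1:3–1:4 every 3–4 days for 3 weeks with fresh compound. Then compound withdrawn and cells grown 3 more weeks in 0.25 mg/ml G418. HCV RNA by RT-PCR (ΔΔCt vs rRNA and DMSO controls, log change). Colonies fixed in formaldehyde and stained with crystal violet at 6 weeks.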

Data set [6] is described as follows: Cytotoxicity against human HuH7 cells assessed as effect on cellular GAPDH RNA level after 8 days by quantitative real-time PCR. The format is cell-based, Huh-7. (In general: Quantitative PCR measures a nucleic acid by following its amplification.)
The subject of data set [7] is Hepatitis C virus. In words: Antiviral activity against Hepatitis C virus assessed as log reduction in viral RNA at 2 uM after 3 weeks. In kind it is functional, Hepacivirus hominis. An outline of the steps:
as §2

A short description of data set [8]: Cytotoxicity against human HepG2 cells. In kind it is cell-based. An outline of the steps:
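Cells treated 8 days with compound serially diluted from 100 μM in DMSO-containing medium, gemcitabine (1 μM) or DMSO control. Viability by MTS-type tetrazolium assay, absorbance at 490 nm with medium-only blanks. Value derived by comparison with DMSO control wells.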

Data set [9] has as its system Hepatitis C virus. Kind of data set: Antiviral activity against Hepatitis C virus assessed as inhibition of viral rebound at 1 uM after 3 weeks in presence of G418. In kind it is functional, organism-based. To be noted: Hepacivirus hominis. An outline of the steps: as §1
A further data set relates to CCRF-CEM. In words: Cytotoxicity against human CEM cells assessed as effect on ribosome RNA gene level at up to 100 uM after 14 days by quantitative real-time PCR assay. The format is cell-based. Particulars: 336 h. An outline of the steps:
(§3)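 HepG2 or CEM cells incubated 14 days with compound up to 100 μM, ddC as control. Medium and compound replenished on days 7 and 11. Mitochondrial COXII gene and nuclear rDNA measured by multiplex quantitative RT-PCR.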

In data set [10] the test system is Hepatitis C virus. In words: Antiviral activity against Hepatitis C virus H77. Particulars: genotype 1a H77. In kind it is functional, organism-based, Hepacivirus hominis.
Data set [11] deals with Hepatitis C virus. In words: Antiviral activity against Hepatitis C virus Con1 infected in human lunet cells assessed as inhibition of viral RNA replication after 4 days by luciferase reporter gene assay. The format is functional, organism-based, Hepacivirus hominis. Particulars: 96 h. The method in brief: (§4)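 Genotype 1b Con1 subgenomic replicon cells (ET-lunet, 3,000 cells/well, firefly luciferase ET replicon; clone A, 1,500 cells/well) incubated 4 days with serially diluted compound. Replication read by luciferase luminescence and/or real-time RT-PCR.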

The test system of a further data set is Hepatitis B virus. In words: Antiviral activity against Hepatitis B virus infected in human HepAD38 cells by quantitative real-time PCR. The format is functional, organism-based.
Data set [12] in a line: Cytotoxicity against human CEM cells assessed as inhibition of mitochondrial DNA synthesis. Particulars: CEM (CCRF-CEM) cells. In kind it is cell-based. An outline of the steps:
as §3

Data set [13] can be described thus: Cytotoxicity against human HeLaP4 cells. The format is cell-based.
In data set [14] the test system is Hepatitis C virus. Kind of data set: Antiviral activity against Hepatitis C virus harboring wild-type NS5B infected in human HuH7 cells by luciferase-based replicon assay. In kind it is functional, Hepacivirus hominis. To be noted: Huh-7.
The subject of data set [15] is Hepatitis C virus. In words: Antiviral activity against Hepatitis C virus isolate Con1 harboring Btat protein assessed as viral RNA level by quantitative real-time PCR. In kind it is functional, organism-based, Hepacivirus hominis.
The next data set concerns HepG2. Kind of data set: Mitochondrial toxicity in human HepG2 cells assessed as effect on mitochondrial cytochrome c oxidase subunit 2 gene level up to 100 uM after 14 days by real-time PCR assay. The format is cell-based. Particulars: hepg2, 336 h. The method in brief:
as §3

Data set [16] can be described thus: Cytotoxicity against human erythroid progenitor cells after 14 to 16 days by colony formation assay. The format is cell-based. An outline of the steps: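 Normal human bone marrow erythroid and myeloid progenitors, 2 × 10^4 cells per culture in methylcellulose with rh-SCF 50 ng/ml, rh-IL-3 10 ng/ml, rh-GM-CSF 10 ng/ml and rh-EPO 3 U/ml. Compound up to 50 μM, DMSO control 0.1%, 14–16 days.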

The subject of data set [17] is Hepatitis C virus. Kind of data set: Antiviral activity against Hepatitis C virus isolate Con1 infected in human HuH-7 cells assessed as inhibition of viral RNA replication after 4 days by luciferase reporter gene assay. Particulars: Con1, Huh-7, 96 h. In kind it is functional, Hepacivirus hominis. The method in brief:
as §4

In data set [18] the test system is Hepatitis C virus. Kind of data set: Antiviral activity against Hepatitis C virus H77 harboring Htat protein assessed as viral RNA level by quantitative real-time PCR. In kind it is functional, organism-based, Hepacivirus hominis. Particulars: genotype 1a H77.
A short description of data set [19]: Cytotoxicity against HFF. In kind it is cell-based. Particulars: human, HFF cells.
For the next data set, the system named is Influenza A virus. Kind of data set: Antiviral activity against Influenza A virus (A/Brisbane/59/2007 (H1N1)) infected in HFF by neutral red assay. The format is functional, organism-based.
The subject of data set [20] is Hepatitis C virus. Kind of data set: Antiviral activity against Hepatitis C virus harboring NS5B polymerase S282T mutant gene infected in human HuH7 cells by luciferase-based replicon assay. The format is functional, Hepacivirus hominis. To be noted: Huh-7.
Data set [21] deals with T1, DNA-directed RNA polymerase II subunit RPB1. In words: Inhibition of human RNA polymerase 2 assessed as synthesis of RNA products at 500 uM. An outline of the steps: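 In vitro transcription by HeLa nuclear extract from CMV immediate-early promoter DNA. Mix: 400 μM ATP, CTP and UTP, 16 μM GTP, [α-32P]GTP, 3 mM MgCl2, in 20 mM HEPES pH 7.9 buffer with KCl, EDTA, DTT and glycerol. Inhibitor up to 1 mM. 30°C for 60 min. RNA purified, run on 6% sequencing gel and quantified by phosphorimager.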

The nature of data set [22]: Inhibition of Hepatitis C virus genotype 4a recombinant NS5B polymerase after 3 hrs by phosphor imaging. Details: species or system Hepatitis C virus subtype 4a. An outline of the steps: (§5)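 C-terminal Δ21-truncated NS5B: 1b Con1 and 2a JFH-1 expressed in E. coli; 3a and 4a cloned from patient serum. Mix: 1 μM each NTP, [α-32P]UTP, 20 ng/μl genotype 1b(−) IRES RNA template, 40 ng/μl enzyme, 1 mM MgCl2, 0.75 mM MnCl2, 2 mM DTT, 50 mM HEPES pH 7.5. Run at 27°C: 30 min (1b, 2a) or 3 h (3a, 4a). EDTA quench, products on membrane read by phosphorimager. Duplicates; IC50 calculated.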

Data set [23] concerns Hepatitis C virus. Kind of data set: Inhibition of Hepatitis C virus Con1 recombinant NS5B polymerase after 30 mins by phosphor imaging. Details: species or system Hepacivirus hominis. Particulars: Con1, 0.5 h. The method in brief:
as §5

Take `CC(C)OC(=O)[C@H](C)NP(=O)(OC[C@H]1O[C@@H](n2ccc(=O)[nH]c2=O)[C@](C)(F)[C@@H]1O)Oc1ccccc1` (stereo partly specified): in the data set on Hepatitis C virus [1], the result was Active. In addition, the EC90 (commonly the concentration needed for an effect of 90%) with Hepatitis C virus [2] is 520 nM; in the data set on Hepatitis C virus [10] it was 340 nM; with Hepatitis C virus [11], 3810 nM; in the data set on Hepatitis C virus [14], 450 nM; in the data set on Hepatitis C virus [15], 650 nM; with Hepatitis C virus [17] it was 4320 nM. The 90% effect concentration (EC90) with Hepatitis C virus [18] was found to be 1220 nM; with Hepatitis C virus [20] it was 7400 nM. This compound returned a fold change (FC) in data set [3] of 5. In addition, the Selectivity ratio in the data set with Hepatitis C virus [4] came out at 0.66. For the same compound, the results for the FC in the data set on Hepatitis C virus [5] and in the data set on Hepatitis C virus [7] were 0.58 and >5, respectively. Also, in data set [6], the CC50 (as a rule, the concentration at which the toxic effect on the cells reaches its halfway point) at 192 h is > 100000 nM. Besides, the CC90 was 12800 nM in [8] and < 3000 nM in data set [12]. The inhibition (as a rule, the share of the control response that was lost under treatment) with Hepatitis C virus [9] is “Active”. In addition, the Activity entry with CCRF-CEM and with HepG2 was “Non-toxic” in each case. Also, the concentration giving a half-maximal response (EC50) (as a rule, the concentration that produces a half-maximal response) in the data set on Hepatitis C virus [10] is 190 nM; in the data set on Hepatitis C virus [11] it was 1340 nM; in the data set on Hepatitis B virus, > 100000 nM; in the data set on Hepatitis C virus [15] it was 90 nM; in the data set on Hepatitis C virus [18], 430 nM; with Influenza A virus, > 100000 nM. The CC50 in data set [13] is > 100000 nM; in data set [16], > 50000 nM; in data set [19], > 100000 nM.

`C[C@@]1(F)[C@H](O)[C@@H](COP(=O)(O)OP(=O)(O)OP(=O)(O)O)O[C@H]1n1ccc(=O)[nH]c1=O` [GS-461203]: the inhibition in data set [21] was found to be 85%. Also, the IC50 (commonly the point on the concentration scale where inhibition reaches its midpoint) in data set [22] was determined as 2600 nM; with Hepatitis C virus [23], 1600 nM.
